Test results reported in ChEMBL document CHEMBL4765307, “Design, synthesis and biological activity of novel 2,3,4,5-tetra-substituted thiophene derivatives as PI3Kα inhibitors with potent antitumor activity” (Eur J Med Chem, 2020).

Assays:
PI3K p110 beta/p85 alpha = PI3K p110 beta/p85 alpha (Homo sapiens, UniProt P42338); experiment: Inhibition of N-terminal His6-tagged human recombinant full length PI3Kbeta co-expressed with human recombinant full length P85alpha in baculovirus infected Sf21 cells using PIP2 peptide as substrate incubated for 1 hr in presence ATP by ADP-Glo Kinase Assay
PI3K p110 beta/p85 alpha, sequence (P27986 whole entry): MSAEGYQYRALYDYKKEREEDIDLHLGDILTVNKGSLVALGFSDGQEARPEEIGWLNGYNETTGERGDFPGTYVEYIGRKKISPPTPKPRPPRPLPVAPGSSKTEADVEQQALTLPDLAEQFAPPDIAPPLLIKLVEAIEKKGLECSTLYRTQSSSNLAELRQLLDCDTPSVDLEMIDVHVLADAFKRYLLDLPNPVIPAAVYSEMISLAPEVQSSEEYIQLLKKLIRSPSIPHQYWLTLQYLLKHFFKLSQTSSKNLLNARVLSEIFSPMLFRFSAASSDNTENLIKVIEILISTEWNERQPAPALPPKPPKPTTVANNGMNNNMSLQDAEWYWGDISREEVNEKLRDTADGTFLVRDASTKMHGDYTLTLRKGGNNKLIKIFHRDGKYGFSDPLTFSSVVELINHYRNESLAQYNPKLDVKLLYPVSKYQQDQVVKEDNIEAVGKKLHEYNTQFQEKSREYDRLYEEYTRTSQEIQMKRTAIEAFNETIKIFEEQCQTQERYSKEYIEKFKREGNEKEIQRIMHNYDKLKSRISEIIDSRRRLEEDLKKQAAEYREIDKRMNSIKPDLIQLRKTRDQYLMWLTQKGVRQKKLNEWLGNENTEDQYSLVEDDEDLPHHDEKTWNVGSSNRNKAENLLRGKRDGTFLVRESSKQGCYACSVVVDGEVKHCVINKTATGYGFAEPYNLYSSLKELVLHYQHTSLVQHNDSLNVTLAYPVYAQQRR
PI3K p110 beta/p85 alpha, sequence (P42338 whole entry): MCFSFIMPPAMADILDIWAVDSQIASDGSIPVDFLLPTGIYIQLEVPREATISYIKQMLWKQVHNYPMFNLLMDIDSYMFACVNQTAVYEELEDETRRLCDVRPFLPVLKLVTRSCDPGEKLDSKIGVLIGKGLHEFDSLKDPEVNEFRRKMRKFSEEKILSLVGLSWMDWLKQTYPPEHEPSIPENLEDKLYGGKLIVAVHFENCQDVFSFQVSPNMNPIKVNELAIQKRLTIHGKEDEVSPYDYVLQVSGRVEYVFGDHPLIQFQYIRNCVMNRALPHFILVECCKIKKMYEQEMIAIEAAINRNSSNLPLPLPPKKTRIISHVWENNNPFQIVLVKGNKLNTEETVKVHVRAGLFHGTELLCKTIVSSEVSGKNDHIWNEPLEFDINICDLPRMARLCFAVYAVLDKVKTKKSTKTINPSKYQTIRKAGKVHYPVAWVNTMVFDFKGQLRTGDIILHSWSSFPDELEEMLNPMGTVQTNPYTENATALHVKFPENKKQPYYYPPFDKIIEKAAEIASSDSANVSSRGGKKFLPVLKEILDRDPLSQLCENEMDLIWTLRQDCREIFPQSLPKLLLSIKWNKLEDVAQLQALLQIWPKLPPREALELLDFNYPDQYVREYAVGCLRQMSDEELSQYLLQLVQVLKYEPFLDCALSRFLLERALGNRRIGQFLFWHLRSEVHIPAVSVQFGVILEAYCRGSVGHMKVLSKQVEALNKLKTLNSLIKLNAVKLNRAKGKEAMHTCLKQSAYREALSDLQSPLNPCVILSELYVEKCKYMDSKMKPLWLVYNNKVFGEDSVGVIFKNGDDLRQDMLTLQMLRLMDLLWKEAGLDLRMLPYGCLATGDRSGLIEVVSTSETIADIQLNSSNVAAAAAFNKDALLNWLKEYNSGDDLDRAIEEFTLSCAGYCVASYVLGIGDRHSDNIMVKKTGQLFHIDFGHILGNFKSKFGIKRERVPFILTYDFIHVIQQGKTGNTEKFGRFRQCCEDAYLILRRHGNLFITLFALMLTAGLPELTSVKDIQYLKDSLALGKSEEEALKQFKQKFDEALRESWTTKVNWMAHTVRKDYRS
Procedure, shortened: (§1)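 ADP-Glo reagent 1 for 40 min, then reagent 2 with 60 min equilibration before reading. IC50 taken from inhibition curves; average of at least two runs.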

[1] = target: Phosphatidylinositol 4,5-bisphosphate 3-kinase catalytic subunit gamma isoform (Homo sapiens, UniProt P48736); experiment: Inhibition of GST-tagged human recombinant PI3Kgamma catalytic domain (468 to 1203 residues) expressed in insect cells using PIP2 peptide as substrate incubated for 1 hr in presence ATP by ADP-Glo Kinase Assay; procedure, shortened: as §1
Phosphatidylinositol 4,5-bisphosphate 3-kinase catalytic subunit gamma isoform, sequence (P48736 whole entry, the tested form may be a part, canonical isoform): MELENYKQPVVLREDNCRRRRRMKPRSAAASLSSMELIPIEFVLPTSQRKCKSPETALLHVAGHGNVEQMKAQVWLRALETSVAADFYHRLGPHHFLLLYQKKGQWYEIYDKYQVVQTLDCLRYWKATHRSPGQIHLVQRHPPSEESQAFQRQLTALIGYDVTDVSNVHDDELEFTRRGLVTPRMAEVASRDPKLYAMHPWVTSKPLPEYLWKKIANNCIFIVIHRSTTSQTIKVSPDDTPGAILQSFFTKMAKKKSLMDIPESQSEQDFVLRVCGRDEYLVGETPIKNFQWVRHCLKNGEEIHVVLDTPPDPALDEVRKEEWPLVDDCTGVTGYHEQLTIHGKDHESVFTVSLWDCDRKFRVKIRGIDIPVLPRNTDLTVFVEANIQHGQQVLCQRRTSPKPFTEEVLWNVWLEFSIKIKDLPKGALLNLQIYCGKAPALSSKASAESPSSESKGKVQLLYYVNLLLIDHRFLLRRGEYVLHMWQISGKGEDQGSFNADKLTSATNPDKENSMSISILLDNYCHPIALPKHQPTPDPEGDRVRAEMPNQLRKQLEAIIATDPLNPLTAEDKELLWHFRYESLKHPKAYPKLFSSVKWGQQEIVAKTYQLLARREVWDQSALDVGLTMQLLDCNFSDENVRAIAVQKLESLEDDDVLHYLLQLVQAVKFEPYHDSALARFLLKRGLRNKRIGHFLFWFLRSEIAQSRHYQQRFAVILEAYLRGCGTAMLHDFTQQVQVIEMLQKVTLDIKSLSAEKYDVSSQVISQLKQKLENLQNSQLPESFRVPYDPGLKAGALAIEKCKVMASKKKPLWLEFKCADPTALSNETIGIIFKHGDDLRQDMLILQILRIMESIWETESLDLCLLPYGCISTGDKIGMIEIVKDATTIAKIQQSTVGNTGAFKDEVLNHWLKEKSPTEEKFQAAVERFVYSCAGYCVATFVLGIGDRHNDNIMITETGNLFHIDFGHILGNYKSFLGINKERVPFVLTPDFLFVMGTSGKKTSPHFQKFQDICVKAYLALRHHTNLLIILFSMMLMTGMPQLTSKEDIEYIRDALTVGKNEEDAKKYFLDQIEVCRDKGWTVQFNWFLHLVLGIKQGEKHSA

T47D = experiment: Antiproliferative activity against human T47D cells harboring PIK3CA mutation assessed as reduction in cell viability after 3 days by CellTiter-Glo luminescence assay; type: functional, cell-based; settings: 72 h
Procedure, shortened: (§2)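 ATCC lines, 10% FBS: T47D, H1975, H460 in RPMI1640; U87MG in DMEM; A549 in F12K. Seeded 3×10^3 per well the day before, exposed to 3-fold serial dilutions or DMSO for 3 days at 37 °C, 5% CO2; CellTiter-Glo luminescence.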

NCI-H1975 = experiment: Antiproliferative activity against human NCI-H1975 cells harboring PIK3CA mutation assessed as reduction in cell viability after 3 days by CellTiter-Glo luminescence assay; type: functional, cell-based; settings: NCI-H1975, 72 h; procedure, shortened: as §2
[2] = Apparent permeability across basolateral to apical side in human Caco2 cells at 2 uM incubated for 2 hrs by LC-MS/MS analysis; type: ADME, cell-based; settings: Caco-2
Procedure, shortened: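 Caco-2 monolayers grown 21–28 days; compound 2 µM both directions in duplicate, DMSO <1%; 2 h at 37 °C, 5% CO2 without shaking. Donor and receiver levels by LC/MS/MS; integrity by lucifer yellow. Papp = (dCr/dt)×Vr/(A×C0); efflux ratio = Papp(B-A)/Papp(A-B).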

CYP2D6 = CYP2D6 (Homo sapiens, UniProt P10635); experiment: Inhibition of CYP2D6 in human liver microsomes using dextromethorphan as substrate at 10 uM preincubated for 10 mins followed by incubation with NADPH for 10 mins by LC- MS/MS analysis; type: ADME; settings: probe dextromethorphan, time 20 min
Procedure, shortened: (§3)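 Human liver microsomes 0.25 mg/mL with probe substrate (CYP1A2 10 µM phenacetin; CYP2D6 5 µM dextromethorphan; CYP3A4 2 µM midazolam), test compound 10 µM; 10 min preincubation at 37 °C, NADPH added (final 10 mM), 10 min at 37 °C; stopped with cold acetonitrile containing internal standards; LC-MS/MS.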

CYP3A4 = CYP3A4 (Homo sapiens, UniProt P08684); experiment: Inhibition of CYP3A4 in human liver microsomes using midazolam as substrate at 10 uM preincubated for 10 mins followed by incubation with NADPH for 10 mins by LC- MS/MS analysis; type: ADME; settings: probe midazolam, time 20 min; procedure, shortened: as §3
[3] = Volume of distribution in Sprague-Dawley rat at 5 mg/kg, iv measured after 24 hrs by LC-MS/MS analysis; type: ADME, organism-based; settings: in vivo
Procedure, shortened: (§4)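 Male SD rats (n=6), single 5 mg/kg intravenous dose; heparinised blood at 0.083–24 h, centrifuged at 4 °C; plasma quantified by LC–MS/MS; noncompartmental parameters.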

[4] = Clearance in Sprague-Dawley rat at 5 mg/kg, iv measured after 24 hrs by LC-MS/MS analysis; type: ADME, organism-based; settings: in vivo; procedure, shortened: as §4
[5] = AUC (0 to infinity) in Sprague-Dawley rat at 5 mg/kg, iv measured after 24 hrs by LC-MS/MS analysis; type: ADME, organism-based; parameters: route intravenous, dose 5 mg/kg, time 24 hrs; settings: in vivo; procedure, shortened: as §4
[6] = target: PI3-kinase p110-delta/p85-alpha (Homo sapiens, UniProt O00329); experiment: Inhibition of N-terminal His6-tagged human recombinant full length PI3Kdelta co-expressed with human recombinant full length P85alpha in baculovirus infected Sf21 cells using PIP2 peptide as substrate incubated for 2 hrs in presence ATP by ADP-Glo Kinase Assay
PI3-kinase p110-delta/p85-alpha, sequence (P27986 whole entry): as the sequence (P27986 whole entry) above
PI3-kinase p110-delta/p85-alpha, sequence (O00329 whole entry): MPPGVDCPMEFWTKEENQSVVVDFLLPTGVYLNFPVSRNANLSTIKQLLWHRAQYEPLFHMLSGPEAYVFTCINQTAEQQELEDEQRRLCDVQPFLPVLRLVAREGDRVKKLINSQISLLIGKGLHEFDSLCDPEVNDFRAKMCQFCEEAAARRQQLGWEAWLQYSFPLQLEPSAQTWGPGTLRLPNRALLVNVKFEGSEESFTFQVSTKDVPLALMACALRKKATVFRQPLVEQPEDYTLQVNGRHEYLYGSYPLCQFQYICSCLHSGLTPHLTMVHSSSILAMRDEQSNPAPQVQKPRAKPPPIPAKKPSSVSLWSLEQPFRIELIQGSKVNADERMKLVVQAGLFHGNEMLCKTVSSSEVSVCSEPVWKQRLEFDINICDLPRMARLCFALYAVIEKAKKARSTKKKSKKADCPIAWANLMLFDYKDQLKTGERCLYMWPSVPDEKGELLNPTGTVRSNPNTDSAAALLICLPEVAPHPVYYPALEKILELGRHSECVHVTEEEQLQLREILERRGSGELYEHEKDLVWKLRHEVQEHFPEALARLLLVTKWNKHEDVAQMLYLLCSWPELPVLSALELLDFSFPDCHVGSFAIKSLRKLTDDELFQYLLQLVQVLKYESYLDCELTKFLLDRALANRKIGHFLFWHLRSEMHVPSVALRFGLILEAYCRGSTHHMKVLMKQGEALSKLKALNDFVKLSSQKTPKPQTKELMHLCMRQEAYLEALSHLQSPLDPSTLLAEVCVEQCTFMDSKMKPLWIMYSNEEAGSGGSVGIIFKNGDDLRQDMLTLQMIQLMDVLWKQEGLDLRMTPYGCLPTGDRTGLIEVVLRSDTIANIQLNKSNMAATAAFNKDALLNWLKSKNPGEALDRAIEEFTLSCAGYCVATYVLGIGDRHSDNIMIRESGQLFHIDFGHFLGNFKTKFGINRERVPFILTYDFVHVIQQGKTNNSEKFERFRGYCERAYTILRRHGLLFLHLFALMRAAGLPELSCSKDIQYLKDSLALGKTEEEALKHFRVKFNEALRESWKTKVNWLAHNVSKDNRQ
Procedure, shortened: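 ADP-Glo reagent 1 for 40 min, then reagent 2 with 60 min equilibration. IC50 from inhibition curves; average of at least two runs.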

[7] = Metabolic stability in rat liver microsomes assessed as parent compound remaining at 1 uM preincubated for 10 mins followed by incubation in phosphate buffer at pH 7.4 for 60 mins by LC-MS/MS analysis; type: ADME, Microsome; settings: time 70 min, read-out: Stabilty
Procedure, shortened: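 Compound 1 µM with human or rat microsomes 0.5 mg/mL, preincubated 10 min at 37 °C in 100 mM potassium phosphate pH 7.4, 10 mM MgCl2; started with NADPH, sampled 0–60 min, quenched with cold acetonitrile, LC–MS/MS. A parallel no-NADPH control was run.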

[8] = target: Phosphatidylinositol 4,5-bisphosphate 3-kinase catalytic subunit alpha isoform (Homo sapiens) (UniProt P42336); experiment: Inhibition of PI3Kalpha in human T47D cells assessed as inhibition of insulin-stimulated Akt phosphorylation at Ser473 residue at 0.3 uM preincubated for 2 hrs followed by incubation with insulin for 2 hrs by western blot analysis relative to control; type: cell-based; settings: time 4.0 hrs
Phosphatidylinositol 4,5-bisphosphate 3-kinase catalytic subunit alpha isoform (Homo sapiens), sequence (P42336 whole entry, canonical isoform): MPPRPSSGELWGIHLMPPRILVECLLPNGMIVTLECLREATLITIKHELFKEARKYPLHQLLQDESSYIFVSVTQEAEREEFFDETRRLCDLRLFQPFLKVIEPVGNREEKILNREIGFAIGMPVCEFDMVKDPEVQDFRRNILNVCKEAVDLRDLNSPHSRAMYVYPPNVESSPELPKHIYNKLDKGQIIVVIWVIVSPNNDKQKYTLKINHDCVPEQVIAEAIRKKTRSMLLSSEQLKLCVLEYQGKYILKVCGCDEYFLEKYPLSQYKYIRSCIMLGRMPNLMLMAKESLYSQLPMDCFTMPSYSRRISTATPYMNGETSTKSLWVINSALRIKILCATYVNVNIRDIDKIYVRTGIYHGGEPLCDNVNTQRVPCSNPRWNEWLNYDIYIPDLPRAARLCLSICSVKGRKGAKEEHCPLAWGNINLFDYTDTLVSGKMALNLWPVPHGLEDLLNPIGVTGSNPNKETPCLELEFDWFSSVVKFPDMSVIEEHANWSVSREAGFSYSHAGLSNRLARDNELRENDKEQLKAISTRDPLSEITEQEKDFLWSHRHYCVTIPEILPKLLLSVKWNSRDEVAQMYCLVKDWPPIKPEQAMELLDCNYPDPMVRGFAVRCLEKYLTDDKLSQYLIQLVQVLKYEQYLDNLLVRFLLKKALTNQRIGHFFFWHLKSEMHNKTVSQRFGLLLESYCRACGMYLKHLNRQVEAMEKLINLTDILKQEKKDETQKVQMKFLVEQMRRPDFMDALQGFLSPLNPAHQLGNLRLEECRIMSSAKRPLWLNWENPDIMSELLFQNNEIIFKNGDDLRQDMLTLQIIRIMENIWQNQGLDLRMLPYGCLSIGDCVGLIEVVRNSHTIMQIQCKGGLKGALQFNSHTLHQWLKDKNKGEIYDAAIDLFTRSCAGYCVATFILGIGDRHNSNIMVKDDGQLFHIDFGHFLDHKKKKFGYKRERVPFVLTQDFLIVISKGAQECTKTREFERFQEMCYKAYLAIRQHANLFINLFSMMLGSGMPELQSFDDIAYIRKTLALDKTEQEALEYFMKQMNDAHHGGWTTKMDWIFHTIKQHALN
Procedure, shortened: (§5)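 T47D cells given compound at 37 °C for 2 h, then stimulated with 1 µg/mL insulin for 2 h; lysed in RIPA with protease/phosphatase inhibitors and 1 mM PMSF; BCA-normalised SDS-PAGE, PVDF blot probed overnight at 4 °C for total Akt and pAkt Ser473, infrared secondary detection.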

[9] = target: Phosphatidylinositol 4,5-bisphosphate 3-kinase catalytic subunit alpha isoform (Homo sapiens) (UniProt P42336); experiment: Inhibition of PI3Kalpha in human T47D cells assessed as inhibition of insulin-stimulated Akt phosphorylation at Ser473 residue at 0.1 uM preincubated for 2 hrs followed by incubation with insulin for 2 hrs by western blot analysis relative to control; type: cell-based; settings: time 4.0 hrs; procedure, shortened: as §5
[10] = target: Phosphatidylinositol 4,5-bisphosphate 3-kinase catalytic subunit alpha isoform (Homo sapiens) (UniProt P42336); experiment: Inhibition of PI3Kalpha in human T47D cells assessed as inhibition of insulin-stimulated Akt phosphorylation at Ser473 residue preincubated for 2 hrs followed by incubation with insulin for 2 hrs by western blot analysis relative to control; type: cell-based; settings: dose 0.1-3 µM, time 4.0 hrs; procedure, shortened: as §5

IC50 (PI3K p110 beta/p85 alpha): 108 nM | Ki (PI3K p110 beta/p85 alpha): 89 nM | IC50 [1]: 258 nM | Ki [1]: 193 nM | IC50 (T47D): 310 nM | IC50 (NCI-H1975): 1060 nM | Papp B→A at 2 h, 2 µM [2]: 8.4 ×10⁻⁶ cm/s | inhibition at 10 min, 10 µM (CYP2D6): 28% | inhibition at 10 min, 10 µM (CYP3A4): 1.5% | Vd [3]: 8.6 L/kg | clearance [4]: 52.4 mL/min/kg | AUC(0-inf) [5]: 1620 ng·h/mL | IC50 [6]: 275 nM | Ki [6]: 245 nM | remaining at 1 h, 1 µM [7]: 42.6% | inhibition [8]: 59% | inhibition [9]: 58% | inhibition [10]: Dose-dependent effect
Compound: N#Cc1c(N2CCOCC2)sc(-c2nc[nH]n2)c1-c1ccc(NC(=O)Nc2ccccc2Cl)cc1
